ChEMBL document CHEMBL4138042, “A Scaffold Merging Approach to Hsp90 C-terminal Inhibition: Synthesis and Evaluation of a Chimeric Library” (Medchemcomm, 2017)
The source made the active and inactive calls. No cut-off for these calls is given here.

test system: MCF7; experiment: Antiproliferative activity in human MCF7 cells incubated for 72 hrs by MTS/PMS cell proliferation assay; type: functional, cell-based; details: MCF7, 72 h
Procedure, shortened: (§1)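 Values are mean ± SD of at least three separate experiments, each run in triplicate.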

First: CN1CCC(Oc2ccc(-c3cccc(NC(=O)c4cn(Cc5ccc([N+](=O)[O-])cc5)nn4)c3)c(-c3cccc(C(F)(F)F)c3)c2)CC1
Second: COc1ccc(Cn2cc(C(=O)Nc3cccc(-c4ccc(OC5CCN(C)CC5)cc4-c4cccc(C(F)(F)F)c4)c3)nn2)cc1
The EC50 of the first is 2-fold lower: 2000 nM for the first, 4000 nM for the second. The first is the more potent here.

`CC(=O)Oc1ccc(C(=O)Nc2ccc(-c3ccc(OC4CCN(C)CC4)cc3-c3cccc(C(F)(F)F)c3)cc2)cc1CC=C(C)C` and `COc1cccc(-c2cc(C(=O)Nc3ccc(-c4ccc(OC5CCN(C)CC5)cc4-c4cccc(C(F)(F)F)c4)cc3)ccc2OC)c1` are within 1.5-fold of each other in EC50: 2600 nM for the first, 2200 nM for the second.

`COc1cccc(-c2cc(C(=O)NCCc3ccc(OC4CCN(C)CC4)cc3-c3cccc(C(F)(F)F)c3)ccc2OC)c1` and `COc1cccc(-c2cc(C(=O)Nc3cccc(-c4ccc(OC5CCN(C)CC5)cc4-c4cccc(C(F)(F)F)c4)c3)ccc2OC)c1` are within 1.5-fold of each other in EC50: 2700 nM for the first, 2300 nM for the second.

`CN1CCC(Oc2ccc(-c3cccc(NC(=O)c4ccc(C(C)(C)C)cc4)c3)c(-c3cccc(F)c3)c2)CC1` and `CN1CCC(Oc2ccc(-c3ccc(NC(=O)c4ccc(C(C)(C)C)cc4)cc3)c(-c3cccc(F)c3)c2)CC1` are within 1.5-fold of each other in EC50: 5200 nM for the first, 4200 nM for the second.

Going from `CN1CCC(Oc2ccc(-c3ccc(NC(=O)c4cn(Cc5ccc(C(C)(C)C)cc5)nn4)cc3)c(-c3cccc(C(F)(F)F)c3)c2)CC1` to `CN1CCC(Oc2ccc(-c3cccc(NC(=O)c4cn(Cc5ccc(C(C)(C)C)cc5)nn4)c3)c(-c3cccc(C(F)(F)F)c3)c2)CC1`, the EC50 falls from 5000 nM to 3000 nM (1.7-fold).

Compared with `COc1cccc(-c2cc(C(=O)Nc3ccc(-c4ccc(OC5CCN(C)CC5)cc4-c4cccc(F)c4)cc3)ccc2OC)c1`, `CN1CCC(Oc2ccc(-c3ccc(NC(=O)c4ccc(Br)cc4)cc3)c(-c3cccc(F)c3)c2)CC1` is 2.4-fold higher in EC50: 2100 nM for the first, 5100 nM for the second.

`CN1CCC(Oc2ccc(-c3cccc(NC(=O)c4ccc(C(C)(C)C)cc4)c3)c(-c3cccc(C(F)(F)F)c3)c2)CC1` and `CN1CCC(Oc2ccc(-c3ccc(NC(=O)c4cn(Cc5ccccc5)nn4)cc3)c(-c3cccc(C(F)(F)F)c3)c2)CC1` are within 1.5-fold of each other in EC50: 2800 nM for the first, 2900 nM for the second.

test system: SK-BR-3; experiment: Antiproliferative activity in human SKBR3 cells incubated for 72 hrs by MTS/PMS cell proliferation assay; type: functional, cell-based; details: SK-BR-3, 72 h; procedure, shortened: as §1

Compared with `CN1CCC(Oc2ccc(-c3cccc(NC(=O)c4cn(Cc5ccc([N+](=O)[O-])cc5)nn4)c3)c(-c3cccc(C(F)(F)F)c3)c2)CC1`, `COc1ccc(Cn2cc(C(=O)Nc3cccc(-c4ccc(OC5CCN(C)CC5)cc4-c4cccc(C(F)(F)F)c4)c3)nn2)cc1` is 2.1-fold higher in EC50: 1900 nM for the first, 4000 nM for the second.

`CC(=O)Oc1ccc(C(=O)Nc2ccc(-c3ccc(OC4CCN(C)CC4)cc3-c3cccc(C(F)(F)F)c3)cc2)cc1CC=C(C)C` and `COc1cccc(-c2cc(C(=O)Nc3ccc(-c4ccc(OC5CCN(C)CC5)cc4-c4cccc(C(F)(F)F)c4)cc3)ccc2OC)c1` are within 1.5-fold of each other in EC50: 2300 nM for the first, 1800 nM for the second.

First: COc1cccc(-c2cc(C(=O)NCCc3ccc(OC4CCN(C)CC4)cc3-c3cccc(C(F)(F)F)c3)ccc2OC)c1
Second: COc1cccc(-c2cc(C(=O)Nc3cccc(-c4ccc(OC5CCN(C)CC5)cc4-c4cccc(C(F)(F)F)c4)c3)ccc2OC)c1
The EC50 of the first is 1.8-fold higher: 3500 nM for the first, 1900 nM for the second.

`CN1CCC(Oc2ccc(-c3cccc(NC(=O)c4ccc(C(C)(C)C)cc4)c3)c(-c3cccc(F)c3)c2)CC1` and `CN1CCC(Oc2ccc(-c3ccc(NC(=O)c4ccc(C(C)(C)C)cc4)cc3)c(-c3cccc(F)c3)c2)CC1` are within 1.5-fold of each other in EC50: 6200 nM for the first, 4200 nM for the second.

`CN1CCC(Oc2ccc(-c3ccc(NC(=O)c4cn(Cc5ccc(C(C)(C)C)cc5)nn4)cc3)c(-c3cccc(C(F)(F)F)c3)c2)CC1` and `CN1CCC(Oc2ccc(-c3cccc(NC(=O)c4cn(Cc5ccc(C(C)(C)C)cc5)nn4)c3)c(-c3cccc(C(F)(F)F)c3)c2)CC1` are within 1.5-fold of each other in EC50: 4400 nM for the first, 3000 nM for the second.

`COc1cccc(-c2cc(C(=O)Nc3ccc(-c4ccc(OC5CCN(C)CC5)cc4-c4cccc(F)c4)cc3)ccc2OC)c1` and `CN1CCC(Oc2ccc(-c3ccc(NC(=O)c4ccc(Br)cc4)cc3)c(-c3cccc(F)c3)c2)CC1` are within 1.5-fold of each other in EC50: 4200 nM for the first, 5200 nM for the second.

`CN1CCC(Oc2ccc(-c3cccc(NC(=O)c4ccc(C(C)(C)C)cc4)c3)c(-c3cccc(C(F)(F)F)c3)c2)CC1` and `CN1CCC(Oc2ccc(-c3ccc(NC(=O)c4cn(Cc5ccccc5)nn4)cc3)c(-c3cccc(C(F)(F)F)c3)c2)CC1` are within 1.5-fold of each other in EC50: 1800 nM for the first, 2200 nM for the second.

molecular target: Heat shock protein HSP90 (Homo sapiens) (UniProt P07900+P08238); experiment: Inhibition of HSP90 in human PC3-MM2 cells expressing luciferase assessed as reduction in heat-denatured lucifearse refolding incubated for 1 hr by luciferase rematuration assay; type: cell-based; details: not given
Procedure, shortened: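 PC3-MM2 cells expressing firefly luciferase were heated to denature luciferase, then incubated with DMSO or test compound. Luciferase activity was then measured to gauge refolding. Read-out is RLU relative to DMSO, given as mean ± SD of at least two separate experiments run in triplicate.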

With `CN1CCC(Oc2ccc(-c3cccc(NC(=O)c4cn(Cc5ccc([N+](=O)[O-])cc5)nn4)c3)c(-c3cccc(C(F)(F)F)c3)c2)CC1` the inhibition was “Active”.
In the case of `COc1ccc(Cn2cc(C(=O)Nc3cccc(-c4ccc(OC5CCN(C)CC5)cc4-c4cccc(C(F)(F)F)c4)c3)nn2)cc1`, the inhibition is reported as “Active”.
`CN1CCC(Oc2ccc(-c3ccc(NC(=O)c4cn(Cc5ccc(C(C)(C)C)cc5)nn4)cc3)c(-c3cccc(C(F)(F)F)c3)c2)CC1` was tested, and the inhibition was “inactive”.
For `CN1CCC(Oc2ccc(-c3ccc(NC(=O)c4cn(Cc5ccccc5)nn4)cc3)c(-c3cccc(C(F)(F)F)c3)c2)CC1`, the inhibition was “Active”.
With `CN1CCC(Oc2ccc(-c3cccc(NC(=O)c4cn(Cc5ccc(C(C)(C)C)cc5)nn4)c3)c(-c3cccc(C(F)(F)F)c3)c2)CC1` the inhibition was “inactive”.
With `CN1CCC(Oc2ccc(-c3ccc(NC(=O)c4ccc(Br)cc4)cc3)c(-c3cccc(F)c3)c2)CC1` the inhibition was “Active”.
